Substitutions are numbered along the chain they refer to.
Columns and labels:
rM1 E401H = molecular target: T1, rM1 E401H (Rattus norvegicus, UniProt P08482, E401H); experiment: Calcium mobilization, rM1 E401H mutant CHO-K1 cells; assay type: cell-based
T1 sequence (P08482 1-460 E401H): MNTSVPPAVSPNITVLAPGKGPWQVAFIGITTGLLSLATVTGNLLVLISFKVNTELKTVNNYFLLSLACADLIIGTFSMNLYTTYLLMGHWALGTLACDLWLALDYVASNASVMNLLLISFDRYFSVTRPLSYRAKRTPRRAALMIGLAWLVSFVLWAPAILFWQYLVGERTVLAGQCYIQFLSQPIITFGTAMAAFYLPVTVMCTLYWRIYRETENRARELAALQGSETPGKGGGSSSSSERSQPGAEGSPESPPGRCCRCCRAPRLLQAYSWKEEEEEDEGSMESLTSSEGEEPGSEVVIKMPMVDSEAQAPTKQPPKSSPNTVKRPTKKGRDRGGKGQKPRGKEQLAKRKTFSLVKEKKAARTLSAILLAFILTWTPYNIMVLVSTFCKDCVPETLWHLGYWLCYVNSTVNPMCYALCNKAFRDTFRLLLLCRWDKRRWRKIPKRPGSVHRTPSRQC
Outline: (§1)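 CHO-K1 cells were transiently transfected overnight at 37 °C with 10 μg of mutant rat M1 cDNA in pcDNA3.1+ using Fugene 6, then plated for the calcium assay. They were loaded with 2 μM Fluo-4 AM for 1 h at 37 °C in HEPES/probenecid-buffered HBSS, pH 7.4. Test compound dose–response series were added at 19 s. Calcium mobilization was measured as fluorescence increase over basal.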

hM2 = molecular target: T2, hM2 (Homo sapiens, UniProt P08172); experiment: Calcium mobilization assay, agonist mode, M2; assay type: cell-based; conditions: up to 30 μM
T2 sequence (P08172 1-466): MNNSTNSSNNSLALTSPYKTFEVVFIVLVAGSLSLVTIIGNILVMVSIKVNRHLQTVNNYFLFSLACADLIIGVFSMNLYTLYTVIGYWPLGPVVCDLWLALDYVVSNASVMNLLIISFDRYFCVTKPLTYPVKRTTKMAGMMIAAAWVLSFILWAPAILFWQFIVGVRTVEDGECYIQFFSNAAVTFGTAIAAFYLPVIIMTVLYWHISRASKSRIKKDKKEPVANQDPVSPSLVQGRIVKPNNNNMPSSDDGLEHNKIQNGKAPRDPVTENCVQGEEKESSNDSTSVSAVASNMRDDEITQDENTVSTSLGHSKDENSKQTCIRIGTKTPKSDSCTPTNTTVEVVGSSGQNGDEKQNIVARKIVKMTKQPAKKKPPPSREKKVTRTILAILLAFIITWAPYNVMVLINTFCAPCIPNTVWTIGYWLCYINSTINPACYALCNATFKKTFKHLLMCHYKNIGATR
Outline: (§2)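 CHO-K1 cells stably expressing hM2/Gqi5 or rM4/Gqi5 (6 × 10^4 cells/well), or hM3 or hM5 (5 × 10^4 cells/well), were cultured overnight at 37 °C in 5% CO2. Cells were loaded with 2 μM Fluo-4 AM for 1 h at 37 °C in HBSS with 20 mM HEPES and 2.5 mM probenecid, pH 7.4. Eight-point test compound concentration series were added at 19 s of a 130 s read. Calcium flux was read as fluorescence fold over basal.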

M3 = M3 (Homo sapiens, UniProt P20309); experiment: [3H]-NMS competition binding, M3 CHO membranes; conditions: concentrations well above those required to fully activate M1
Sequence of M3 (P20309 whole entry): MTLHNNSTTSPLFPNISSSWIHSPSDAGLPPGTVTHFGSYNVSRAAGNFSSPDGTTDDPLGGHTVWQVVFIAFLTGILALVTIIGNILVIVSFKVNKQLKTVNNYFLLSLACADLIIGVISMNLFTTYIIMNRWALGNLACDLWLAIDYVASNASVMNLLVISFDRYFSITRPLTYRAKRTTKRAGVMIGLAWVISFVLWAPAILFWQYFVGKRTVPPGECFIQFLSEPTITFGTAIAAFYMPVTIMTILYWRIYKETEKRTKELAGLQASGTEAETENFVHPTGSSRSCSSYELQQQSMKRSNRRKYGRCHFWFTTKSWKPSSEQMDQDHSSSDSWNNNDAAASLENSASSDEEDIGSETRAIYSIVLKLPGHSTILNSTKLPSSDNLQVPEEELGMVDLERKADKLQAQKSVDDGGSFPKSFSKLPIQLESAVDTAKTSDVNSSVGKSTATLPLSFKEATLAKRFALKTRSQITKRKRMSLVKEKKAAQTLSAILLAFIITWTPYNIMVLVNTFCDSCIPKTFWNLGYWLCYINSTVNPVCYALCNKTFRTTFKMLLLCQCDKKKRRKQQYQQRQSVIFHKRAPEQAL

rM1 K392D/E397V/E401H = molecular target: T3, rM1 K392D/E397V/E401H (Rattus norvegicus, UniProt P08482, E397V/E401H/K392D); experiment: Calcium mobilization, transiently transfected rM1 triple mutant CHO cells; assay type: cell-based; conditions: compared with wt rM1
T3 sequence (P08482 1-460 K392D/E397V/E401H): T1 sequence (P08482 1-460 E401H) with K392D, E397V
Outline: as §1

hM5 = molecular target: T4, hM5 (Homo sapiens, UniProt P08912); experiment: Calcium mobilization assay, agonist mode, M5; assay type: cell-based; conditions: up to 30 μM
T4 sequence (P08912 1-532): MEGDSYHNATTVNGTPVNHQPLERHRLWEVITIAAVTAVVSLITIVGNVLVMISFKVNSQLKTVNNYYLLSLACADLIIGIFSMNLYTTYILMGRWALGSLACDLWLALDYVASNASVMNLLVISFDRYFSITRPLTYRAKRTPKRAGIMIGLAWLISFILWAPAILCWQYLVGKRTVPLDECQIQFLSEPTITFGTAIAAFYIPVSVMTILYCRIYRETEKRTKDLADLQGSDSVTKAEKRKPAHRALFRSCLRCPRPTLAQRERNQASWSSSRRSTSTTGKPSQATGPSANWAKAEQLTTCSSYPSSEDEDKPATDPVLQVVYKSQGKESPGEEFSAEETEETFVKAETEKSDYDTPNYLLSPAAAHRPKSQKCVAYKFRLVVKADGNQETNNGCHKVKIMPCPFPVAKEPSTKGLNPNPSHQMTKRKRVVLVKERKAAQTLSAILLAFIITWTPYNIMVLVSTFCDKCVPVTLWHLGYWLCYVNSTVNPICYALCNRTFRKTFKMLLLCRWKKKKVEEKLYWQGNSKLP
Outline: as §2

M1 = molecular target: T5, M1 (Rattus norvegicus, UniProt P08482); experiment: [3H]-NMS competition binding, M1 CHO membranes; conditions: concentrations well above those required to fully activate M1
T5 sequence (P08482 1-460): T1 sequence (P08482 1-460 E401H) with H401E

EC50 (rM1 E401H): 1210 nM
Emax (rM1 E401H; CHO-K1, read-out: E401H mutant Emax): 29.4%
agonist activity at M2 (hM2): no activity
reduction of [3H]-NMS binding to M3 (M3): did not reduce
functional response at K392D/E397V/E401H triple mutant (rM1 K392D/E397V/E401H): almost completely ablated
agonist activity at M5 (hM5): no activity
reduction of [3H]-NMS binding to M1 (M1): did not reduce
SMILES: CCOC(=O)N1CCC(NCCNC(=O)c2ccccc2)CC1 [VU0184670, ethyl 4-(2-benzamidoethylamino)piperidine-1-carboxylate]

— paper PMC3180826 (ACS chemical neuroscience, 2010)
